In ChEMBL document CHEMBL1255303, “In vitro and in vivo antifungal activities of T-2307, a novel arylamidine” (2008):
≈ marks a conversion by molar mass, not a printed value.

Experiments:
Format in all cases: functional
Candida albicans [1] = assay: Antifungal activity against Candida albicans ATCC MYA-573 after 47 hrs by broth microdilution method; settings: ATCC MYA-573, 47 h
Method in brief: (§1)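 Fluconazole-resistant or susceptible-dose-dependent ATCC C. albicans strains were tested by CLSI M27-A2 broth microdilution in RPMI 1640–0.165 M MOPS, pH 7.0, with a final inoculum of 1.1–1.5 × 10^3 CFU/ml at 35°C for about 47 h. MIC was the lowest concentration with a prominent (~50%) turbidity decrease relative to growth control; amphotericin B was read at complete inhibition.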

Candida dubliniensis = assay: Antifungal activity against Candida dubliniensis ATCC MYA-577 after 48 hrs by broth microdilution method; settings: ATCC MYA-577, 48 h
Method in brief: (§2)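 CLSI M27-A2 (yeasts) / M38-A (moulds) broth microdilution in RPMI 1640 buffered to pH 7.0 with 0.165 M MOPS. Malassezia furfur got the same medium supplemented with glucose, bile salts, glycerol, glycerol monostearate and Tween 20. Final inoculum 0.65 × 10^3–2.5 × 10^3 CFU/ml for yeasts and 0.87 × 10^4–3.8 × 10^4 CFU/ml for filamentous fungi. Incubation at 35°C except M. racemosus and F. solani, which were held at 30°C.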

Pichia kudriavzevii = assay: Antifungal activity against Candida krusei IFO 0584 after 48 hrs by broth microdilution method; settings: IFO 0584, 48 h; method in brief: as §2
Fusarium solani = assay: Antifungal activity against Fusarium solani IFO 31093 after 48 hrs by broth microdilution method; settings: IFO 31093, 48 h; method in brief: as §2
Aspergillus fumigatus [2] = assay: Antifungal activity against Aspergillus fumigatus clinical isolates after 48 hrs by broth microdilution method
Method in brief: (§3)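 Clinical isolates from Japanese hospitals or culture collections were tested by broth microdilution in RPMI 1640-MOPS. Inoculum was 0.57 × 10^3–2.5 × 10^3 CFU/ml for yeasts and 0.4 × 10^4–3.3 × 10^4 CFU/ml for filamentous fungi. Incubation was at 35°C for about 48 h, or 72 h where footnoted. Results were summarised as MIC range, MIC50 and MIC90.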

Aspergillus flavus = assay: Antifungal activity against Aspergillus flavus NBRC 6343 after 48 hrs by broth microdilution method; settings: NBRC 6343, 48 h; method in brief: as §2
Lichtheimia corymbifera = assay: Antifungal activity against Absidia corymbifera NBRC 4009 after 24 hrs by broth microdilution method; settings: NBRC 4009, 24 h; method in brief: as §2
Candida parapsilosis = assay: Antifungal activity against Candida parapsilosis clinical isolates after 48 hrs by broth microdilution method; settings: Lodderomyces parapsilosis
Method in brief: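 Japanese hospital Candida isolates were tested by CLSI M27-A2 broth microdilution in RPMI 1640–MOPS, pH 7.0, with inocula of 0.57–2.5 × 10^3 CFU/ml at 35°C for about 48 h. Inocula came from 24-h potato dextrose agar cultures. MIC was the lowest concentration with about 50% turbidity reduction versus growth control (complete inhibition for amphotericin B). Range, MIC50 and MIC90 were reported.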

Candida tropicalis [3] = assay: Antifungal activity against Candida tropicalis IFO 1400 after 48 hrs by broth microdilution method; settings: IFO 1400, 48 h; method in brief: as §2
Mucor racemosus = assay: Antifungal activity against Mucor racemosus NBRC5403 after 24 hrs by broth microdilution method; settings: NBRC5403, 24 h
Candida albicans [4] = assay: Antifungal activity against Candida albicans ATCC MYA-574 after 47 hrs by broth microdilution method; settings: ATCC MYA-574, 47 h
Method in brief: (§4)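 Fluconazole-resistant or susceptible-dose-dependent C. albicans ATCC strains were tested by broth microdilution in RPMI 1640-MOPS. Inoculum was 1.1 × 10^3–1.5 × 10^3 CFU/ml, with incubation at 35°C for about 47 h. Yeast MIC was read as about 50% turbidity decrease relative to growth control, except amphotericin B, read at complete inhibition.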

Scedosporium boydii = assay: Antifungal activity against Pseudallescheria boydii NBRC 32229 after 72 hrs by broth microdilution method; settings: NBRC 32229, 72 h; method in brief: as §2
Aspergillus fumigatus [5] = assay: Antifungal activity against Aspergillus fumigatus IFM 46895 after 48 hrs by broth microdilution method; settings: IFM 46895, 48 h; method in brief: as §2
Candida tropicalis [6] = assay: Antifungal activity against Candida tropicalis clinical isolates after 48 hrs by broth microdilution method; method in brief: as §3
Cryptococcus neoformans = assay: Antifungal activity against Cryptococcus neoformans ATCC 90113 after 72 hrs by broth microdilution method; settings: ATCC 90113, 72 h; method in brief: as §2
Candida albicans [7] = assay: Antifungal activity against Candida albicans ATCC 90028 after 48 hrs by broth microdilution method; settings: ATCC 90028, 48 h; method in brief: as §2
Candida albicans [8] = assay: Antifungal activity against Candida albicans ATCC 96901 after 47 hrs by broth microdilution method; settings: ATCC 96901, 47 h; method in brief: as §1
Aspergillus niger = assay: Antifungal activity against Aspergillus niger NBRC 33023 after 48 hrs by broth microdilution method; settings: NBRC 33023, 48 h; method in brief: as §2
Candida albicans [9] = assay: Antifungal activity against Candida albicans ATCC MYA-2732 after 47 hrs by broth microdilution method; settings: ATCC MYA-2732, 47 h; method in brief: as §4
Trichophyton rubrum = assay: Antifungal activity against Trichophyton rubrum NBRC 5467 after 72 hrs by broth microdilution method; settings: NBRC 5467, 72 h; method in brief: as §2
Candida albicans [10] = assay: Antifungal activity against Candida albicans ATCC 64550 after 47 hrs by broth microdilution method; settings: ATCC 64550, 47 h; method in brief: as §4
Aspergillus nidulans = assay: Antifungal activity against Aspergillus nidulans NBRC 33017 after 48 hrs by broth microdilution method; settings: NBRC 33017, 48 h; method in brief: as §2

Work on `OC(Cn1cncn1)(Cn1cncn1)c1ccc(F)cc1F` [FLUCONAZOLE] yielded an MIC (Candida albicans [1]) greater than 64 µg/mL, an MFC (Candida dubliniensis) greater than 64 µg/mL and an MIC (Candida dubliniensis) of 0.125 µg/mL (≈ 0.408 µM). For the same compound, the MFC (Pichia kudriavzevii) was 64 µg/mL (≈ 209 µM), the MIC (Pichia kudriavzevii) was 32 µg/mL (≈ 104 µM) and the MFC (Fusarium solani) was greater than 64 µg/mL. The MIC (Fusarium solani) was greater than 64 µg/mL, the MIC (Aspergillus fumigatus [2]) was greater than 64 µg/mL and the MIC50 (Aspergillus fumigatus [2]) was greater than 64 µg/mL. For the same compound, the MIC90 (Aspergillus fumigatus [2]) was greater than 64 µg/mL, the MFC (Aspergillus flavus) was greater than 64 µg/mL and the MIC (Aspergillus flavus) was greater than 64 µg/mL. For the same compound, the MFC (Lichtheimia corymbifera) was greater than 64 µg/mL, the MIC (Lichtheimia corymbifera) was greater than 64 µg/mL and the MIC50 (Candida parapsilosis) was 0.5 µg/mL (≈ 1.63 µM). It also gave an MIC90 (Candida parapsilosis) of 1 µg/mL (≈ 3.27 µM), an MFC (Candida tropicalis [3]) greater than 64 µg/mL and an MIC (Candida tropicalis [3]) of 2 µg/mL (≈ 6.53 µM). It also gave an MFC (Mucor racemosus) greater than 64 µg/mL, an MIC (Mucor racemosus) greater than 64 µg/mL and an MIC (Candida albicans [4]) of 64 µg/mL (≈ 209 µM). The MFC (Scedosporium boydii) was greater than 64 µg/mL, the MIC (Scedosporium boydii) was 16 µg/mL (≈ 52.2 µM) and the MFC (Aspergillus fumigatus [5]) was greater than 64 µg/mL. For the same compound, the MIC (Aspergillus fumigatus [5]) was greater than 64 µg/mL, the MIC50 (Candida tropicalis [6]) was 0.5 µg/mL (≈ 1.63 µM) and the MIC90 (Candida tropicalis [6]) was 1 µg/mL (≈ 3.27 µM). For the same compound, the MFC (Cryptococcus neoformans) was greater than 64 µg/mL, the MIC (Cryptococcus neoformans) was 4 µg/mL (≈ 13.1 µM) and the MFC (Candida albicans [7]) was greater than 64 µg/mL. It also gave an MIC (Candida albicans [7]) of 0.125 µg/mL (≈ 0.408 µM), an MIC (Candida albicans [8]) greater than 64 µg/mL and an MFC (Aspergillus niger) greater than 64 µg/mL. It also gave an MIC (Aspergillus niger) greater than 64 µg/mL, an MIC (Candida albicans [9]) of 16 µg/mL (≈ 52.2 µM) and an MFC (Trichophyton rubrum) greater than 64 µg/mL. The MIC (Trichophyton rubrum) was 0.25 µg/mL (≈ 0.816 µM), the MIC (Candida albicans [10]) was 16 µg/mL (≈ 52.2 µM) and the MFC (Aspergillus nidulans) was greater than 64 µg/mL. It also gave an MIC (Aspergillus nidulans) of 64 µg/mL (≈ 209 µM).
